According to ChEMBL document CHEMBL4014308, “Amphiphilic Tobramycin-Lysine Conjugates Sensitize Multidrug Resistant Gram-Negative Bacteria to Rifampicin and Minocycline” (J Med Chem, 2017):
Calls of active or inactive are those of the source. No cut-off for these calls is given here.

Tests used:
Type in all cases: functional
Staphylococcus aureus = assay: Antibacterial activity against Staphylococcus aureus ATCC 29213 after 18 hrs by microtiter dilution assay; conditions: ATCC 29213, 18 h
Method in brief: (§1)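 Broth microdilution following CLSI guidelines. An overnight culture was adjusted to 0.5 McFarland in saline, then diluted 1:50 in Mueller-Hinton broth. This inoculum was added in equal volume to 2-fold serial dilutions of agent in MHB and incubated 18 h at 37 °C. MIC was the lowest concentration with no visible growth.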

Pseudomonas aeruginosa [1] = assay: Potentiation of minocycline-induced antibacterial activity against multidrug/extremely drug-resistant/colistin-susceptible Pseudomonas aeruginosa isolate P259-96918 at 4 ug/ml after 18 hrs by checkerboard assay
Method in brief: (§2)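 Checkerboard in Mueller-Hinton broth: antibiotic serially diluted along one axis and adjuvant along the other (10 × 7 matrix). Inoculum from a 0.5 McFarland saline suspension diluted 1:50 in MHB; 18 h at 37 °C, then plate read. MIC is the lowest concentration with no growth. FIC of each agent is its concentration in a no-growth well divided by its MIC alone; FIC index is the sum of both. FIC index ≤0.5 counts as synergy.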

Pseudomonas aeruginosa [2] = assay: Potentiation of chloramphenicol-induced antibacterial activity against Pseudomonas aeruginosa PAO1 at 4 ug/ml after 18 hrs by checkerboard assay; method in brief: as §2
Pseudomonas aeruginosa [3] = assay: Bactericidal activity against Pseudomonas aeruginosa PAO1 at antibacterial MIC after 2 hrs
Method in brief: (§3)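 Time-kill with P. aeruginosa PAO1. A 0.5 McFarland suspension was diluted 1:50 in LB broth and exposed to agent in PBS (pH 7.2) at 1/2×, 1×, 2× or 4× MIC at 37 °C for 6 h. Samples at 0, 10, 30, 60, 90, 120, 240 and 360 min were serially diluted in PBS, plated on LB agar, and colonies counted after 20 h at 37 °C.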

Pseudomonas aeruginosa [4] = assay: Potentiation of novobiocin-induced antibacterial activity against Pseudomonas aeruginosa PAO1 at 4 ug/ml after 18 hrs by checkerboard assay
Pseudomonas aeruginosa [5] = assay: Potentiation of ceftazidime-induced antibacterial activity against Pseudomonas aeruginosa PAO1 at 4 ug/ml after 18 hrs by checkerboard assay; method in brief: as §2
Klebsiella pneumoniae [6] = assay: Synergistic antibacterial activity against multidrug-resistant Klebsiella pneumoniae 116381 after 18 hrs in presence of rifampicin by checkerboard assay; conditions: Klebsiella pneumoniae, 116381, 18 h
Method in brief: (§4)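 Checkerboard in Mueller-Hinton broth: antibiotic serially diluted along one axis and adjuvant along the other (10 × 7 matrix). Inoculum was overnight culture set to 0.5 McFarland in saline, then diluted 1:50 in broth. Incubated 18 h at 37 °C. MIC was the lowest concentration with no growth. FIC index is the sum of both FICs (combination concentration ÷ MIC alone); ≤0.5 counted as synergy.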

Acinetobacter baumannii [7] = assay: Potentiation of rifampicin-induced antibacterial activity against multidrug-resistant Acinetobacter baumannii AB031 at 4 ug/ml after 18 hrs by checkerboard assay; method in brief: as §2
Pseudomonas aeruginosa [8] = assay: Potentiation of trimethoprim-induced antibacterial activity against Pseudomonas aeruginosa PAO1 at 4 ug/ml after 18 hrs by checkerboard assay
Method in brief: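 Checkerboard broth microdilution in MHB: antibiotic serially diluted along one axis, adjuvant along the other (10 × 7 matrix). Inoculum from 0.5 McFarland saline suspension diluted 1:50 in MHB; 18 h at 37 °C. MIC taken as lowest concentration with no growth. FIC per agent = combination MIC/MIC alone; FIC index = sum (≤0.5 synergy).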

Pseudomonas aeruginosa [9] = assay: Potentiation of minocycline-induced antibacterial activity against multidrug/extremely drug-resistant/colistin-susceptible Pseudomonas aeruginosa isolate P262-101856 assessed as fold reduction in minocycline MIC at 4 ug/ml after 18 hrs by checkerboard assay relative to control
Method in brief: (§5)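 Checkerboard in Mueller-Hinton broth, 10 × 7 matrix, with the adjuvant held at 4 µg/mL. Inoculum from a 0.5 McFarland suspension diluted 1:50; 18 h at 37 °C. Antibiotic MIC (lowest concentration with no growth) with adjuvant is compared with the antibiotic MIC alone, giving a fold reduction.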

Klebsiella pneumoniae [10] = assay: Synergistic antibacterial activity against multidrug-resistant Klebsiella pneumoniae 116381 after 18 hrs in presence of minocycline by checkerboard assay; conditions: Klebsiella pneumoniae, 116381, 18 h; method in brief: as §4
Pseudomonas aeruginosa [11] = assay: Potentiation of rifampicin-induced antibacterial activity against multidrug/extremely drug-resistant/colistin-resistant Pseudomonas aeruginosa isolate 101243 at 4 ug/ml after 18 hrs by checkerboard assay; method in brief: as §2
Enterococcus faecalis = assay: Antibacterial activity against Enterococcus faecalis ATCC 29212 after 18 hrs by microtiter dilution assay; conditions: ATCC 29212, 18 h
Method in brief: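 Broth microdilution per CLSI. Overnight culture adjusted to 0.5 McFarland in saline, diluted 1:50 in Mueller-Hinton broth, and added to an equal volume of 2-fold serial compound dilutions in MHB. Incubated 18 h at 37 °C. MIC taken as the lowest concentration with no visible growth.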

Pseudomonas aeruginosa [12] = assay: Potentiation of rifampicin-induced antibacterial activity against multidrug/extremely drug-resistant/colistin-susceptible Pseudomonas aeruginosa isolate 100036 at 4 ug/ml after 18 hrs by checkerboard assay; method in brief: as §2
Pseudomonas aeruginosa [13] = assay: Synergistic antibacterial activity against Pseudomonas aeruginosa PAO1 after 18 hrs in presence of meropenem by checkerboard assay; conditions: PAO1, 18 h
Method in brief: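 Checkerboard in MHB: antibiotic diluted along one axis and adjuvant along the other (10 × 7 matrix). Inoculum was a 1:50 dilution in MHB of a 0.5 McFarland saline suspension; incubated 18 h at 37 °C. Each FIC = concentration in the no-growth well divided by the MIC alone; FIC index = sum of both FICs. ≤0.5 synergy, 0.5–4 no interaction, ≥4 antagonism.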

[14] = tested on: Staphylococcus epidermidis; assay: Antibacterial activity against methicillin-resistant Staphylococcus epidermidis isolate CAN-ICU 61589 after 18 hrs by microtiter dilution assay; conditions: isolate CAN-ICU 61589, 18 h; method in brief: as §1
Pseudomonas aeruginosa [15] = assay: Antibacterial activity against multidrug/extremely drug-resistant/colistin-susceptible Pseudomonas aeruginosa isolate P259-96918 after 18 hrs by microtiter dilution assay; conditions: isolate P259-96918, 18 h; method in brief: as §1
Pseudomonas aeruginosa [16] = assay: Potentiation of rifampicin-induced antibacterial activity against multidrug/extremely drug-resistant/colistin-susceptible Pseudomonas aeruginosa isolate P262-101856 assessed as fold reduction in rifampicin MIC at 4 ug/ml after 18 hrs by checkerboard assay relative to control; method in brief: as §5
Pseudomonas aeruginosa [17] = assay: Bactericidal activity against Pseudomonas aeruginosa PAO1 at 4 times antibacterial MIC after 10 mins; method in brief: as §3
Acinetobacter baumannii [18] = assay: Potentiation of minocycline-induced antibacterial activity against multidrug-resistant Acinetobacter baumannii AB031 at 4 ug/ml after 18 hrs by checkerboard assay; method in brief: as §2
Pseudomonas aeruginosa [19] = assay: Potentiation of minocycline-induced antibacterial activity against multidrug/extremely drug-resistant/colistin-susceptible Pseudomonas aeruginosa isolate P262-101856 at 4 ug/ml after 18 hrs by checkerboard assay; method in brief: as §2
Pseudomonas aeruginosa [20] = assay: Potentiation of minocycline-induced antibacterial activity against multidrug/extremely drug-resistant/colistin-susceptible Pseudomonas aeruginosa isolate P259-96918 assessed as fold reduction in minocycline MIC at 4 ug/ml after 18 hrs by checkerboard assay relative to control; method in brief: as §5

Cl.Cl.Cl.Cl.Cl.Cl.Cl.NCCCC[C@H](N)C(=O)N(CCCCCCCCCCCCO[C@@H]1[C@@H](O[C@H]2O[C@H](CO)[C@@H](O)[C@H](N)[C@H]2O)[C@H](N)C[C@H](N)[C@H]1O[C@H]1O[C@H](CN)[C@@H](O)C[C@H]1N)Cc1c2ccccc2c(Cl)c2ccccc12
MIC (Staphylococcus aureus): 8 µg/mL
fractional inhibitory concentration index (FICI) (Pseudomonas aeruginosa [1]): 0.047
fractional inhibitory concentration index (FICI) (Pseudomonas aeruginosa [2]): 0.156
Activity (Pseudomonas aeruginosa [3]): Active
fractional inhibitory concentration index (FICI) (Pseudomonas aeruginosa [4]): 0.071
fractional inhibitory concentration index (FICI) (Pseudomonas aeruginosa [5]): 0.563
MIC (Klebsiella pneumoniae [6]): 4 µg/mL
fractional inhibitory concentration index (FICI) (Acinetobacter baumannii [7]): 0.09
fractional inhibitory concentration index (FICI) (Pseudomonas aeruginosa [8]): 0.126
fold change (FC) (Pseudomonas aeruginosa [9]): 128
MIC (Klebsiella pneumoniae [10]): 16 µg/mL
fractional inhibitory concentration index (FICI) (Pseudomonas aeruginosa [11]): 0.188
MIC (Enterococcus faecalis): 16 µg/mL
fractional inhibitory concentration index (FICI) (Pseudomonas aeruginosa [12]): 0.079
MIC (Pseudomonas aeruginosa [13]): 1 µg/mL
MIC [14]: 4 µg/mL
MIC (Pseudomonas aeruginosa [15]): 64 µg/mL
fold change (FC) (Pseudomonas aeruginosa [16]): 64
Activity (Pseudomonas aeruginosa [17]): Active
fractional inhibitory concentration index (FICI) (Acinetobacter baumannii [18]): 0.625
fractional inhibitory concentration index (FICI) (Pseudomonas aeruginosa [19]): 0.133
fold change (FC) (Pseudomonas aeruginosa [20]): 64
